Experimental data from ChEMBL document CHEMBL4368942, “Dual inhibitors of RAF-MEK-ERK and PI3K-PDK1-AKT pathways: Design, synthesis and preliminary anticancer activity studies of 3-substituted-5-(phenylamino) indolone derivatives” (Bioorg Med Chem, 2019).
Activity calls are given as the source filed them. The calls are words filed in the database; no cut-off is given here.

Columns and labels:
A549 [1] = assay: Antiproliferative activity against human A549 cells after 48 hrs by MTT assay; type: functional, cell-based; conditions: A549, 48 h
Summary of the method: (§1)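 Cells grown in DMEM with 10% FBS and penicillin/streptomycin at 37°C, 5% CO2. 2 × 10^5 cells seeded per well in 200 µL medium. Compounds added 30 min after seeding, then 48 h incubation at 37°C. MTT (5 mg/ml stock) added for the last 4 h. Formazan dissolved in DMSO.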

NCI-H460 = assay: Antiproliferative activity against human NCI-H460 cells after 48 hrs by MTT assay; type: functional, cell-based; conditions: NCI-H460, 48 h; summary of the method: as §1
A549 [2] = assay: Induction of apoptosis in human A549 cells assessed as viable cells at 2.5 uM after 12 hrs by Annexin V-FITC/propidium iodide staining-based flow cytometric analysis (reference value: 90.6%); type: functional; conditions: A549, 12 h, read-out: Activity
Summary of the method: (§2)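 After 12 h treatment with DMSO as control, A549 cells were harvested by trypsin, washed twice in PBS and resuspended at 1 × 10^6 cells/mL in binding buffer. Annexin V-FITC and PI staining for 30 min at room temperature in the dark. Flow cytometry with 488 nm excitation, FITC read at 530 nm and PI at 670 nm. Quadrant percentages are means of three independent experiments.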

A549 [3] = assay: Induction of apoptosis in human A549 cells assessed as early apoptotic cells at 2.5 uM after 12 hrs by Annexin V-FITC/propidium iodide staining-based flow cytometric analysis (reference value: 7.19%); type: functional; summary of the method: as §2
A549 [4] = assay: Induction of apoptosis in human A549 cells assessed as late apoptotic cells at 2.5 uM after 12 hrs by Annexin V-FITC/propidium iodide staining-based flow cytometric analysis (reference value: 0.76%); type: functional; summary of the method: as §2
A549 [5] = assay: Induction of apoptosis in human A549 cells assessed as necrotic cells at 2.5 uM after 12 hrs by Annexin V-FITC/propidium iodide staining-based flow cytometric analysis (reference value: 1.42%); type: functional; summary of the method: as §2
A549 [6] = assay: Induction of apoptosis in human A549 cells assessed as viable cells at 5 uM after 12 hrs by Annexin V-FITC/propidium iodide staining-based flow cytometric analysis (reference value: 90.6%); type: functional; conditions: A549, 12 h, read-out: Activity; summary of the method: as §2
A549 [7] = assay: Induction of apoptosis in human A549 cells assessed as early apoptotic cells at 5 uM after 12 hrs by Annexin V-FITC/propidium iodide staining-based flow cytometric analysis (reference value: 7.19%); type: functional; summary of the method: as §2
A549 [8] = assay: Induction of apoptosis in human A549 cells assessed as late apoptotic cells at 5 uM after 12 hrs by Annexin V-FITC/propidium iodide staining-based flow cytometric analysis (reference value: 0.76%); type: functional; summary of the method: as §2
A549 [9] = assay: Induction of apoptosis in human A549 cells assessed as necrotic cells at 5 uM after 12 hrs by Annexin V-FITC/propidium iodide staining-based flow cytometric analysis (reference value: 1.42%); type: functional; summary of the method: as §2
A549 [10] = assay: Inhibition of RAF/MEK/ERK in human A549 cells assessed as reduction in ERK phosphorylation after 8 hrs by Western blot analysis; type: cell-based
Summary of the method: (§3)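 Western blot with primary antibody in BSA overnight at 4°C. Washes in TBS/0.05% Tween-20, then secondary antibody for 1 h at room temperature. Chemiluminescent detection. p-ERK or p-AKT band density normalized to β-actin loading control versus control. Average of three independent experiments.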

A549 [11] = assay: Inhibition of PI3K/PDK1/AKT in human A549 cells assessed as reduction in AKT phosphorylation after 8 hrs by Western blot analysis; type: cell-based; summary of the method: as §3
A549 [12] = assay: Inhibition of RAF/MEK/ERK in human A549 cells assessed as reduction in ERK phosphorylation at 2.5 uM after 8 hrs by Western blot analysis; type: cell-based; summary of the method: as §3
A549 [13] = assay: Inhibition of PI3K/PDK1/AKT in human A549 cells assessed as reduction in AKT phosphorylation at 2.5 uM after 8 hrs by Western blot analysis; type: cell-based; summary of the method: as §3
A549 [14] = assay: Inhibition of RAF/MEK/ERK in human A549 cells assessed as reduction in ERK phosphorylation at 1 uM after 8 hrs by Western blot analysis relative to control; type: cell-based; summary of the method: as §3
A549 [15] = assay: Inhibition of PI3K/PDK1/AKT in human A549 cells assessed as remaining AKT phosphorylation level at 1 uM after 8 hrs by Western blot analysis
A549 [16] = assay: Inhibition of PI3K/PDK1/AKT in human A549 cells assessed as reduction in AKT phosphorylation at 1 uM after 8 hrs by Western blot analysis; type: cell-based; summary of the method: as §3

Structure (SMILES)	IC50 (A549 [1]) [µM]	IC50 (NCI-H460) [µM]	other results
CCCCCC1(O)C(=O)Nc2ccc(Nc3ccc(C(F)(F)F)cc3)cc21 (configuration not stated)	2.2	16.3	
Cc1ccc(Nc2ccc3c(c2)C(CC2CCCCC2)C(=O)N3)cc1 (configuration not stated)	> 30	> 100	
O=C1Nc2ccc(Nc3ccc(F)cc3)cc2C1Cc1ccc2c(c1)OCO2 (configuration not stated)	> 30	> 100	
CC(C)CCC1(O)C(=O)Nc2ccc(Nc3ccc(Cl)cc3)cc21 (configuration not stated)	2.7	25	
CC(C)CCC1(O)C(=O)Nc2ccc(Nc3ccc(C(F)(F)F)cc3)cc21 (configuration not stated)	4.2	17.2	
CCCCC1(O)C(=O)Nc2ccc(Nc3ccc(C)cc3)cc21 (configuration not stated)	7.5	31.8	
CC(C)CCC1(O)C(=O)Nc2ccc(Nc3ccc(F)cc3)cc21 (configuration not stated)	5.7	16.8	
O=C1Nc2ccc(Nc3ccc(C(F)(F)F)cc3)cc2C1(O)Cc1ccc2c(c1)OCO2 (configuration not stated)	1.8	18.2	viability at 2.5 µM (A549 [2]): 82.7%; Activity (A549 [3]): 11.6%; Activity (A549 [4]): 3.39%; Activity (A549 [5]): 2.25%; viability at 5 µM (A549 [6]): 65.3%; Activity (A549 [7]): 25.5%; Activity (A549 [8]): 7.57%; Activity (A549 [9]): 1.7%; inhibition (A549 [10]): Dose-dependent effect; inhibition (A549 [11]): Dose-dependent effect; inhibition (A549 [12]): Active; inhibition (A549 [13]): Active
Cc1ccc(Nc2ccc3c(c2)C(O)(Cc2ccc4c(c2)OCO4)C(=O)N3)cc1 (configuration not stated)	11.9	14.7	
COc1ccc(Nc2ccc3c(c2)C(O)(Cc2ccccc2)C(=O)N3)cc1 (configuration not stated)	> 30	> 100	
O=C1Nc2ccc(Nc3ccccc3Cl)cc2C1(O)Cc1ccccc1 (configuration not stated)	2.3	14.6	
O=C1Nc2ccc(Nc3ccc(Cl)cc3)cc2/C1=C\C1CCCCC1	2.4	13.2	
O=C1Nc2ccc(Nc3ccc(C(F)(F)F)cc3)cc2C1(O)Cc1ccccc1 (configuration not stated)	2	9.1	
CC(C)CCC1C(=O)Nc2ccc(Nc3ccc(Cl)cc3)cc21 (configuration not stated)	2	48.7	
O=C1Nc2ccc(Nc3ccc(F)cc3)cc2C1(O)Cc1ccc2c(c1)OCO2 (configuration not stated)	24.9	80.4	
Cc1ccc(Nc2ccc3c(c2)/C(=C\C2CCCCC2)C(=O)N3)cc1	28.2	45.5	
NC1(c2ccc(-c3nc4ccn5c(=O)[nH]nc5c4cc3-c3ccccc3)cc2)CCC1 [MK-2206]	8.1		inhibition (A549 [14]): Active; remaining p-AKT level (A549 [15]): 33%
CCCCCCC1(O)C(=O)Nc2ccc(Nc3ccc(Cl)cc3)cc21 (configuration not stated)	5.4	30.3	
O=C1Nc2ccc(Nc3ccc(Cl)cc3)cc2C1Cc1ccc2c(c1)OCO2 (configuration not stated)	6	36.7	
CCCCCCC1(O)C(=O)Nc2ccc(Nc3ccc(C)cc3)cc21 (configuration not stated)	12.1	> 100	
CCCCC1(O)C(=O)Nc2ccc(Nc3ccc(F)cc3)cc21 (configuration not stated)	6.5	32.5	
O=C1Nc2ccc(Nc3ccc(Cl)cc3)cc2C1CC1CCCCC1 (configuration not stated)	16.6	> 100	
O=C1Nc2ccc(Nc3ccc(Cl)cc3)cc2/C1=C\c1ccccc1	15	13.5	

Structure (SMILES)	IC50 (A549 [1]) [µM]	IC50 (NCI-H460) [µM]	other results
O=C1Nc2ccc(Nc3ccc(Cl)cc3)cc2C1(O)Cc1ccc2c(c1)OCO2 (configuration not stated)	3	26.6	
CCCCCCC1(O)C(=O)Nc2ccc(Nc3ccc(C(F)(F)F)cc3)cc21 (configuration not stated)	2.8	18.8	
CCCCCCC1(O)C(=O)Nc2ccc(Nc3ccc(F)cc3)cc21 (configuration not stated)	12	50.7	
CCCCCC1(O)C(=O)Nc2ccc(Nc3ccc(OC)cc3)cc21 (configuration not stated)	8	16.2	
CCC/C=C1/C(=O)Nc2ccc(Nc3ccc(C)cc3)cc21	3.6	19	
Cc1ccc(Nc2ccc3c(c2)C(CCC(C)C)C(=O)N3)cc1 (configuration not stated)	6.6	55.3	
CCCCCC1(O)C(=O)Nc2ccc(Nc3ccc(Cl)cc3)cc21 (configuration not stated)	1.9	40.8	viability at 2.5 µM (A549 [2]): 83.2%; Activity (A549 [3]): 11.9%; Activity (A549 [4]): 2.57%; Activity (A549 [5]): 2.31%; viability at 5 µM (A549 [6]): 72.3%; Activity (A549 [7]): 20.3%; Activity (A549 [8]): 5.65%; Activity (A549 [9]): 1.82%
O=C1Nc2ccc(Nc3ccc(F)cc3)cc2C1(O)Cc1ccccc1 (configuration not stated)	3	18.1	
Cc1ccc(Nc2ccc3c(c2)/C(=C\c2ccc4c(c2)OCO4)C(=O)N3)cc1	16.7	> 100	
CCCCCC1(O)C(=O)Nc2ccc(Nc3ccc(F)cc3)cc21 (configuration not stated)	5.9	> 100	
CC(C)C/C=C1/C(=O)Nc2ccc(Nc3ccc(Cl)cc3)cc21	7.4	50.9	
O=C1Nc2ccc(Nc3ccc(Cl)cc3)cc2/C1=C\c1ccc2c(c1)OCO2	3.1	24.6	
Cc1ccc(Nc2ccc3c(c2)C(O)(CCC(C)C)C(=O)N3)cc1 (configuration not stated)	12.5	22.7	
Cc1ccc(Nc2ccc3c(c2)C(O)(Cc2ccccc2)C(=O)N3)cc1 (configuration not stated)	4.1	31.6	
CCCCCC1(O)C(=O)Nc2ccc(Nc3ccc(C)cc3)cc21 (configuration not stated)	8.1	> 100	
CCCCCCC1(O)C(=O)Nc2ccc(Nc3ccc(OC)cc3)cc21 (configuration not stated)	18.6	> 100	
Cc1ccc(Nc2ccc3c(c2)C(Cc2ccc4c(c2)OCO4)C(=O)N3)cc1 (configuration not stated)	18.9	63.6	
Cn1cnc2c(F)c(Nc3ccc(Br)cc3Cl)c(C(=O)NOCCO)cc21 [SELUMETINIB]	5.2		inhibition (A549 [14]): 65%; inhibition (A549 [16]): inactive
CCCCC1(O)C(=O)Nc2ccc(Nc3ccc(C(F)(F)F)cc3)cc21 (configuration not stated)	2.3	12	
O=C1Nc2ccc(Nc3ccc(Cl)cc3)cc2C1(O)Cc1ccccc1 (configuration not stated)	3.1	20.2	
CCCCC1(O)C(=O)Nc2ccc(Nc3ccc(Cl)cc3)cc21 (configuration not stated)	2.8	24.4	
O=C1Nc2ccc(Nc3ccc(F)cc3)cc2/C1=C\c1ccc2c(c1)OCO2	26.3	> 100	
